What all share (assay type): functional
Assay [1] has as its system Tobacco mosaic virus. Description: In vivo antiviral activity against Tobacco mosaic virus (TMV) infected left side of tobacco leaves assessed as curative effect by decreasing local lesion number at 500 mg/l treated after viral inoculation measured at 3-4 days after viral challenge. An outline of the steps: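 Curative mode: N. tabacum leaves of the same age; compound solution smeared on left half, solvent on right half as control. Local lesions counted 3-4 days after inoculation; three repeats per compound. Inhibition rate derived from average lesion numbers of treated versus untreated control halves. TMV purified from infected leaves (PEG precipitation, 4 °C).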

For assay [2], the system named is Tobacco mosaic virus. Description: In vivo antiviral activity against Tobacco mosaic virus (TMV) infected left side of tobacco leaves assessed as inactivation effect by decreasing local lesion number at 500 mg/l co-incubated with virus for 30 min before inoculation onto leaves measured at 3-4 days after viral challenge. A digest of the protocol: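 TMV, purified from infected N. tabacum leaves by grinding in phosphate buffer and PEG precipitation at 4 °C, was mixed with an equal volume of compound solution for 30 min. The mixture was inoculated on the left half of the leaf and a solvent-virus mixture on the right half as control. Local lesions recorded 3-4 days later.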

For assay [3], the system named is Tobacco mosaic virus. Description: In vivo antiviral activity against Tobacco mosaic virus (TMV) infected left side of tobacco leaves assessed as protective effect by decreasing local lesion number at 500 mg/l treated 12 hr before viral inoculation measured at 3-4 days after viral challenge. A digest of the protocol:
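Protective mode: compound solution smeared on the left half of same-age N. tabacum leaves, solvent on the right half as control. After 12 h, the leaves were dusted with silicon carbide and brush-inoculated with TMV at 6 × 10^-3 mg/mL. Local lesions counted 3-4 days after inoculation.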

Among the data in ChEMBL document CHEMBL3046552, “Synthesis and antiviral bioactivities of 2-cyano-3-substituted-amino(phenyl) methylphosphonylacrylates (acrylamides) containing alkoxyethyl moieties” (2010) are inhibition in vivo values, retold here.

With `COCCOP(=O)(OCCOC)C(N/C(SC)=C(/C#N)C(=O)NCc1ccccc1)c1ccccc1F` (configuration not stated), the inhibition in vivo at 500 µg/mL amounted to 28.6% with Tobacco mosaic virus [1], 40.8% in the assay with Tobacco mosaic virus [2] and 39.9% in the assay with Tobacco mosaic virus [3].

Consider `CCOCCOP(=O)(OCCOCC)C(N/C(SC)=C(/C#N)C(=O)OCCOC)c1ccccc1F` (configuration not stated), for which the inhibition in vivo at 500 µg/mL came out at 60% with Tobacco mosaic virus [1], 85.5% in the assay on Tobacco mosaic virus [2] and 58.9% with Tobacco mosaic virus [3].

As to `CCOCCOP(=O)(OCCOCC)C(N/C(SC)=C(/C#N)C(=O)OCC)c1ccccc1` (configuration not stated), the inhibition in vivo at 500 µg/mL with Tobacco mosaic virus [1] came out at 51.1%; in the assay on Tobacco mosaic virus [2] it was 35.4%; in the assay with Tobacco mosaic virus [3], 45.9%.

In the case of `CCOCCOP(=O)(OCCOCC)C(N/C(SC)=C(/C#N)C(=O)OCCOc1ccccc1)c1ccccc1` (configuration not stated), the inhibition in vivo at 500 µg/mL with Tobacco mosaic virus [1] was 44.1%; in the assay with Tobacco mosaic virus [2], 31.9%; in the assay with Tobacco mosaic virus [3] it was 3.8%.

Take `CNCC(=O)N[C@@H](CO)C(=O)N[C@H]1[C@H](O)[C@@H](O)[C@H](n2ccc(N)nc2=O)O[C@@H]1C(N)=O` [NINGNANMYCIN]: the inhibition in vivo at 500 µg/mL came out at 58.9% in the assay with Tobacco mosaic virus [1], 96% with Tobacco mosaic virus [2] and 57.7% in the assay on Tobacco mosaic virus [3].

For `CCOCCOC(=O)/C(C#N)=C(\NC(c1ccccc1)P(=O)(OCCOC)OCCOC)SC` (configuration not stated), the inhibition in vivo at 500 µg/mL in the assay with Tobacco mosaic virus [1] stood at 23.7%; with Tobacco mosaic virus [2], 12.2%; in the assay with Tobacco mosaic virus [3], 0%.

On to `COCCOP(=O)(OCCOC)C(N/C(SC)=C(/C#N)C(=O)OCCOc1ccccc1)c1ccccc1` (configuration not stated), for which the inhibition in vivo at 500 µg/mL with Tobacco mosaic virus [1] is 31%; with Tobacco mosaic virus [2], 21%; in the assay with Tobacco mosaic virus [3], 14.4%.

For `CCOCCOP(=O)(OCCOCC)C(N/C(SC)=C(/C#N)C(=O)OC)c1ccccc1` (configuration not stated), the inhibition in vivo at 500 µg/mL was found to be 4.3% with Tobacco mosaic virus [1], 0% with Tobacco mosaic virus [2] and 0% in the assay on Tobacco mosaic virus [3].

Consider `CCOCCOP(=O)(OCCOCC)C(N/C(SC)=C(/C#N)C(=O)OCC)c1ccccc1F` (configuration not stated), for which the inhibition in vivo at 500 µg/mL came out at 45.6% in the assay with Tobacco mosaic virus [1], 33.4% with Tobacco mosaic virus [2] and 12.9% in the assay with Tobacco mosaic virus [3].

Regarding `CCOCCOP(=O)(OCCOCC)C(N/C(SC)=C(/C#N)C(=O)OC)c1ccccc1F` (configuration not stated), the inhibition in vivo at 500 µg/mL in the assay with Tobacco mosaic virus [1] stood at 33%; in the assay with Tobacco mosaic virus [2], 12%; with Tobacco mosaic virus [3], 0%.

With `COCCOP(=O)(OCCOC)C(N/C(SC)=C(/C#N)C(=O)NCc1ccccc1)c1ccccc1` (configuration not stated), the inhibition in vivo at 500 µg/mL in the assay on Tobacco mosaic virus [1] is 29.6%; in the assay on Tobacco mosaic virus [2] it was 32.1%; in the assay on Tobacco mosaic virus [3], 39.7%.

On to `CCOCCOP(=O)(OCCOCC)C(N/C(SC)=C(/C#N)C(=O)OCCOC)c1ccccc1` (configuration not stated), for which the inhibition in vivo at 500 µg/mL turned out to be 58.8% in the assay with Tobacco mosaic virus [1], 78.9% in the assay with Tobacco mosaic virus [2] and 60.2% with Tobacco mosaic virus [3].

Regarding `CCOCCOC(=O)/C(C#N)=C(\NC(c1ccccc1)P(=O)(OCCOCC)OCCOCC)SC` (configuration not stated), the inhibition in vivo at 500 µg/mL was 46.4% in the assay with Tobacco mosaic virus [1], 29.5% with Tobacco mosaic virus [2] and 40.7% with Tobacco mosaic virus [3].

Consider `CCOCCOP(=O)(OCCOCC)C(N/C(SC)=C(/C#N)C(N)=O)c1ccccc1` (configuration not stated), for which the inhibition in vivo at 500 µg/mL in the assay with Tobacco mosaic virus [1] is 56.7%; in the assay on Tobacco mosaic virus [2] it was 80%; with Tobacco mosaic virus [3], 54.4%.

In the case of `CCOC(=O)/C(C#N)=C(\NC(c1ccccc1)P(=O)(OCCOC)OCCOC)SC` (configuration not stated), the values for the inhibition in vivo at 500 µg/mL in the assay with Tobacco mosaic virus [1], in the assay with Tobacco mosaic virus [2] and in the assay with Tobacco mosaic virus [3] were 32.1%, 28.3% and 21%, respectively.

As to `COCCOC(=O)/C(C#N)=C(\NC(c1ccccc1F)P(=O)(OCCOC)OCCOC)SC` (configuration not stated), the inhibition in vivo at 500 µg/mL in the assay with Tobacco mosaic virus [1] stood at 9.9%; in the assay with Tobacco mosaic virus [2] it was 0%; with Tobacco mosaic virus [3], 0%.

As to `COCCOP(=O)(OCCOC)C(N/C(SC)=C(/C#N)C(=O)OC)c1ccccc1F` (configuration not stated), the figures for the inhibition in vivo at 500 µg/mL with Tobacco mosaic virus [1], with Tobacco mosaic virus [2] and in the assay on Tobacco mosaic virus [3] were 34.5%, 41% and 22%, respectively.

`CCOCCOP(=O)(OCCOCC)C(N/C(SC)=C(/C#N)C(=O)NCc1ccccc1)c1ccccc1` (configuration not stated): the results for the inhibition in vivo at 500 µg/mL in the assay on Tobacco mosaic virus [1], in the assay on Tobacco mosaic virus [2] and in the assay with Tobacco mosaic virus [3] were 47.3%, 40.1% and 34.5%, respectively.

Regarding `CCOC(=O)/C(C#N)=C(\NC(c1ccccc1F)P(=O)(OCCOC)OCCOC)SC` (configuration not stated), the results for the inhibition in vivo at 500 µg/mL in the assay on Tobacco mosaic virus [1], with Tobacco mosaic virus [2] and in the assay on Tobacco mosaic virus [3] were 21.7%, 0% and 0%, respectively.

`COCCOP(=O)(OCCOC)C(N/C(SC)=C(/C#N)C(=O)OC)c1ccccc1` (configuration not stated): the inhibition in vivo at 500 µg/mL amounted to 28.8% with Tobacco mosaic virus [1], 0% with Tobacco mosaic virus [2] and 0% with Tobacco mosaic virus [3].

With `CCOCCOC(=O)/C(C#N)=C(\NC(c1ccccc1F)P(=O)(OCCOCC)OCCOCC)SC` (configuration not stated), the inhibition in vivo at 500 µg/mL was 41.9% in the assay on Tobacco mosaic virus [1], 40.2% with Tobacco mosaic virus [2] and 31% with Tobacco mosaic virus [3].

`COCCOP(=O)(OCCOC)C(N/C(SC)=C(/C#N)C(N)=O)c1ccccc1F` (configuration not stated): the inhibition in vivo at 500 µg/mL with Tobacco mosaic virus [1] was 22%; in the assay with Tobacco mosaic virus [2] it was 44.8%; in the assay on Tobacco mosaic virus [3], 30%.

Take `COCCOC(=O)/C(C#N)=C(\NC(c1ccccc1)P(=O)(OCCOC)OCCOC)SC` (configuration not stated): the inhibition in vivo at 500 µg/mL in the assay on Tobacco mosaic virus [1] amounted to 43.1%; with Tobacco mosaic virus [2], 41.9%; in the assay with Tobacco mosaic virus [3], 40%.

`CCOCCOP(=O)(OCCOCC)C(N/C(SC)=C(/C#N)C(=O)OCCOc1ccccc1)c1ccccc1F` (configuration not stated): the results for the inhibition in vivo at 500 µg/mL in the assay with Tobacco mosaic virus [1], in the assay with Tobacco mosaic virus [2] and in the assay with Tobacco mosaic virus [3] were 27.7%, 23.7% and 30.7%, respectively.

With `CCOCCOP(=O)(OCCOCC)C(N/C(SC)=C(/C#N)C(N)=O)c1ccccc1F` (configuration not stated), the figures for the inhibition in vivo at 500 µg/mL in the assay with Tobacco mosaic virus [1], in the assay on Tobacco mosaic virus [2] and with Tobacco mosaic virus [3] were 30.6%, 33.9% and 30%, respectively.

Take `CCOCCOC(=O)/C(C#N)=C(\NC(c1ccccc1F)P(=O)(OCCOC)OCCOC)SC` (configuration not stated): the inhibition in vivo at 500 µg/mL with Tobacco mosaic virus [1] was determined as 31.4%; in the assay on Tobacco mosaic virus [2], 33.3%; in the assay with Tobacco mosaic virus [3] it was 21.9%.

`CCOCCOP(=O)(OCCOCC)C(N/C(SC)=C(/C#N)C(=O)NCc1ccccc1)c1ccccc1F` (configuration not stated): the results for the inhibition in vivo at 500 µg/mL in the assay with Tobacco mosaic virus [1], in the assay on Tobacco mosaic virus [2] and in the assay on Tobacco mosaic virus [3] were 54.3%, 79.9% and 55.4%, respectively.

With `COCCOP(=O)(OCCOC)C(N/C(SC)=C(/C#N)C(=O)OCCOc1ccccc1)c1ccccc1F` (configuration not stated), the values for the inhibition in vivo at 500 µg/mL in the assay on Tobacco mosaic virus [1], with Tobacco mosaic virus [2] and with Tobacco mosaic virus [3] were 41.8%, 44% and 29%, respectively.

Consider `COCCOP(=O)(OCCOC)C(N/C(SC)=C(/C#N)C(N)=O)c1ccccc1` (configuration not stated), for which the inhibition in vivo at 500 µg/mL stood at 43.2% in the assay on Tobacco mosaic virus [1], 66.7% in the assay on Tobacco mosaic virus [2] and 50% in the assay with Tobacco mosaic virus [3].
